According to ChEMBL document CHEMBL4622968, “Discovery of [1,2,4]triazolo[4,3-a]pyridines as potent Smoothened inhibitors targeting the Hedgehog pathway with improved antitumor activity in vivo” (Bioorg Med Chem, 2020):
Active and inactive are the calls of the source. The calls are words filed in the database; no cut-off is given here.

What was measured:
[1] = Acute toxicity in Kunming mouse assessed as mortality at 3453 mg/kg, ig observed for 14 days relative to control; type: organism-based; settings: in vivo, po, read-out: Activity
Outline: (§1)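 Kunming mice, groups of 5 female and 5 male per dose, dosed once by gavage at graded doses; mortality recorded over 14 days as dead/treated and percent. LD50 derived by improved Karber's method: LD50 = lg^-1[xm − i(ΣP − 0.5)], xm log of maximal dose, i log ratio of neighbouring doses; 95% confidence intervals given.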

MDA-MB-468 [2] = assay: Induction of apoptosis in human MDA-MB-468 cells assessed as live cells at 14 uM incubated for 48 hrs by annexin-V-FITC staining based flow cytometric method (reference value: 98.5 %); type: functional
MDA-MB-468 [3] = assay: Induction of apoptosis in human MDA-MB-468 cells assessed as late apoptotic cells at 28 uM incubated for 48 hrs by annexin-V-FITC staining based flow cytometric method (reference value: 0.99 %); type: functional
MDA-MB-468 [4] = assay: Induction of cell cycle arrest in human MDA-MB-468 cells assessed as cell accumulation at S phase at 28 uM incubated for 48 hrs by propidium iodide staining-based flow cytometric analysis (reference value: 34.20 %); type: functional
Outline: (§2)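 Cells were seeded at 1.2×10^5 per well and treated for 48 h (MDA-MB-468: 14, 28, 56 μM). Cells were fixed in 75% ethanol at −20 °C overnight, stained with PI and analysed by flow cytometry. Mean ± S.D. of three independent experiments versus DMSO.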

Protein smoothened [5] = target: T1, Protein smoothened (Homo sapiens, UniProt Q99835); assay: Binding affinity to recombinant human Smo receptor assessed as association constant at equilibrium by SPR analysis
MDA-MB-468 [6] = assay: Induction of apoptosis in human MDA-MB-468 cells assessed as increase in Bax protein expression level incubated for 1 hr by Western blot analysis; type: functional, cell-based
MDA-MB-468 [7] = assay: Induction of cell cycle arrest in human MDA-MB-468 cells assessed as cell accumulation at G2/M phase at 56 uM incubated for 48 hrs by propidium iodide staining-based flow cytometric analysis (reference value: 26.66 %); type: functional; outline: as §2
T47D = assay: Antiproliferation activity against human T47D cells assessed as reduction in cell viability incubated for 72 hr by MTT assay; type: functional, cell-based
Outline: (§3)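 MTT assay. Cells were plated overnight and exposed to a range of concentrations for 72 h. MTT was then added for 4 h and absorbance read at 570 nm. Inhibition% = [(control − compound)/(control − blank)] × 100. IC50 was fitted from the curves. Mean ± S.D. of 3–5 separate experiments. RPMI 1640 + 10% FBS; MCF10A in DMEM/F12 with 5% horse serum, EGF, hydrocortisone, insulin and cholera toxin.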

MDA-MB-468 [8] = assay: Induction of apoptosis in human MDA-MB-468 cells assessed as live cells at 56 uM incubated for 48 hrs by annexin-V-FITC staining based flow cytometric method (reference value: 98.5 %); type: functional
MDA-MB-231 [9] = assay: Induction of apoptosis in human MDA-MB-231 cells assessed as increase in apoptosis incubated for 48 hrs by annexin-V-FITC/PI staining based flow cytometric method; type: functional, cell-based
[10] = Acute toxicity in Kunming mouse assessed as mortality at 3965 mg/kg, ig observed for 14 days relative to control; type: organism-based; settings: in vivo, po, read-out: Activity; outline: as §1
MDA-MB-231 [11] = assay: Induction of cell cycle arrest in human MDA-MB-231 cells assessed as cell accumulation at G0/G1 phase incubated for 48 hrs by propidium iodide staining-based flow cytometric analysis; type: functional
MDA-MB-468 [12] = assay: Antiproliferation activity against human MDA-MB-468 cells assessed as reduction in cell viability incubated for 72 hr by MTT assay; type: functional, cell-based; settings: MDA-MB-468, 72 h; outline: as §3
MDA-MB-468 [13] = assay: Induction of apoptosis in human MDA-MB-468 cells assessed as live cells at 28 uM incubated for 48 hrs by annexin-V-FITC staining based flow cytometric method (reference value: 98.5 %); type: functional
MDA-MB-231 [14] = assay: Antiproliferation activity against human MDA-MB-231 cells assessed as reduction in cell viability incubated for 72 hrs measured after 4 hrs by MTT assay; type: functional, cell-based; outline: as §3
Mus musculus = species: Mus musculus; assay: Inhibition of SAG-induced hedgehog pathway in mouse NIH/3T3 cells assessed as inhibition of Smo localization to primary cilia pretreated with SAG for 6 hrs followed by incubating for 24 hrs by confocal laser-scanning microscopy; type: cell-based
Outline: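 NIH3T3 cells in DMEM + 10% FBS were seeded at 2×10^4 per well on chamber slides for 24 h. They were stimulated with SAG (200 nM) for 6 h, then exposed to compound for 24 h. Cells were fixed in 4% paraformaldehyde and permeabilized with 0.1% Triton. Acetylated α-tubulin and Smo were immunostained and imaged by confocal microscopy.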

MDA-MB-468 [15] = assay: Induction of cell cycle arrest in human MDA-MB-468 cells assessed as cell accumulation at G0/G1 phase at 28 uM incubated for 48 hrs by propidium iodide staining-based flow cytometric analysis (reference value: 38.94 %); type: functional; outline: as §2
[16] = Toxicity in BALB/c mouse xenografted with human MDA-MB-468 cells assessed as body weight at 80 to 100 mg/kg, ig measured every day for 21 day; type: organism-based; settings: in vivo, po, 504 h
Outline: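 Female BALB/c nude mice, 6–8 weeks, given 1.0×10^7 MDA-MB-468 cells s.c. in right posterior flank; at 100 mm3 tumours, randomized into groups of five. Daily gavage at 80 or 100 mg/kg in saline with 0.1% Tween 80, or vehicle alone; body weight recorded daily, tumour volume every 2 days; sacrificed day 21.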

Protein smoothened [17] = target: T1, Protein smoothened; assay: Binding affinity to recombinant human Smo receptor assessed as maximum response at equilibrium by SPR analysis
Outline: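 Surface plasmon resonance with recombinant Smo protein, run in PBS at a flow rate of 2 μL/s and 4 °C. Analytes were injected at 2.5, 5 and 10 μM. The chip was regenerated with 0.5% SDS:glycine-HCl pH 2.0 (1:1). ka, kd, Rmax, KA and KD came from a global fit of the sensorgrams.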

[18] = Acute toxicity in Kunming mouse assessed as mortality at 3008 mg/kg, ig observed for 14 days relative to control; type: organism-based; settings: in vivo, po, read-out: Activity; outline: as §1
MDA-MB-468 [19] = assay: Induction of apoptosis in human MDA-MB-468 cells assessed as early apoptotic cells at 28 uM incubated for 48 hrs by annexin-V-FITC staining based flow cytometric method (reference value: 2.00 %); type: functional
MDA-MB-231 [20] = assay: Induction of apoptosis in human MDA-MB-231 cells assessed as increase in Bax protein expression level incubated for 1 hr by Western blot analysis; type: functional, cell-based
MDA-MB-468 [21] = assay: Inhibition of hedgehog pathway in human MDA-MB-468 cells assessed as decrease in Smo protein levels in cilia at 28 uM incubated for 24 hrs by immunostaining based confocal microscopic analysis; type: cell-based
Outline: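 MDA-MB-468 cells were treated at 28 μM for 24 h with or without SAG. Cilia were immunostained for acetylated α-tubulin and Smo and imaged by confocal microscopy. Comparisons were made against DMSO and against SAG alone.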

T1 sequence (Q99835 whole entry): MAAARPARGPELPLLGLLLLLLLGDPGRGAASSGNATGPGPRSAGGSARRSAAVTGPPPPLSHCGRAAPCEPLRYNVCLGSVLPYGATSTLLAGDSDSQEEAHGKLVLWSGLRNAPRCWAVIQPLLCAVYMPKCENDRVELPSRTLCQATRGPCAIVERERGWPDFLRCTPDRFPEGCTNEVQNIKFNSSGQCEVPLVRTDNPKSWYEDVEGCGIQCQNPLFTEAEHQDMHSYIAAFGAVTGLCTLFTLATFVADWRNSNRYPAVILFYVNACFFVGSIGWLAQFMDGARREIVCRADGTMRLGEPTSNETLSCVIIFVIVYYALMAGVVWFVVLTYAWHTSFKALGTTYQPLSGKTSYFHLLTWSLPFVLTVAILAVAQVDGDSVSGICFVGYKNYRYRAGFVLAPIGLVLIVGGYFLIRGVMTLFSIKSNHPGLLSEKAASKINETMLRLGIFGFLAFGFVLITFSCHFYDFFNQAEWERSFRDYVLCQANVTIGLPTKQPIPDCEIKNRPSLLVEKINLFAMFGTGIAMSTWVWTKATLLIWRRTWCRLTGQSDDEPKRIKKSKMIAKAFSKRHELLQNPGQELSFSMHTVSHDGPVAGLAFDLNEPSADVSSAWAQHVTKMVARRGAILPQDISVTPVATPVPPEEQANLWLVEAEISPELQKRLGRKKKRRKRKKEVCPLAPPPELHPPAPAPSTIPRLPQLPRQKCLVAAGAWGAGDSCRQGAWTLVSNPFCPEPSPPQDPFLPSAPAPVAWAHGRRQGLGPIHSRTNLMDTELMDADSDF

SMILES: O=C(Nc1ccc(Cl)c(-c2nnc3c(Cl)cccn23)c1)c1ccc(Cl)nc1Cl
- mortality at 336 h [1]: 30%
- Activity (MDA-MB-468 [2]): 74.84%
- Activity (MDA-MB-468 [3]): 14.6%
- Activity (MDA-MB-468 [4]): 39%
- KA (Protein smoothened [5]): 9.71 ×10⁷ /M
- Activity (MDA-MB-468 [6]): Active
- Activity (MDA-MB-468 [7]): 42.57%
- IC50 (T47D): 42.3 µM
- Activity (MDA-MB-468 [8]): 60.3%
- Activity (MDA-MB-231 [9]): Dose-dependent effect
- mortality at 336 h [10]: 50%
- Activity (MDA-MB-231 [11]): Dose-dependent effect
- IC50 (MDA-MB-468 [12]): 28.6 µM
- Activity (MDA-MB-468 [13]): 67.8%
- IC50 (MDA-MB-231 [14]): 29.5 µM
- inhibition (Mus musculus): Active
- Activity (MDA-MB-468 [15]): 29.86%
- Activity [16]: Non-Toxic
- Rmax (Protein smoothened [17]): 90.5 RU
- mortality at 336 h [18]: 10%
- Activity (MDA-MB-468 [19]): 7.71%
- Activity (MDA-MB-231 [20]): Active
- inhibition (MDA-MB-468 [21]): Active
